Data set [1] deals with T1, ATP-dependent translocase ABCB1 (Homo sapiens, UniProt P08183). Put plainly: Reversal of P-glycoprotein-mediated multidrug resistance in human MDR1 gene transfected mouse L5178Y cells assessed as fluorescence activity ratio at 4 ug/ml by flow cytometry. It counts as cell-based. Background: Flow cytometry measures light scatter and fluorescence of single cells or particles in a stream.

The target of data set [2] is T1, ATP-dependent translocase ABCB1. Kind of data set: Reversal of P-glycoprotein-mediated multidrug resistance in human MDR1 gene transfected mouse L5178Y cells assessed as fluorescence activity ratio at 40 ug/ml by flow cytometry. It counts as cell-based.
Data set [3] in a line: Lipophilicity, log P of the compound. It counts as physicochemical. As to conditions: octanol/water. An outline of the steps:
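LogP computed for the unprotonated molecule with a commercial software package. Not measured experimentally.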

Data set [4] has as its target T1, ATP-dependent translocase ABCB1. Kind of data set: Reversal of P-glycoprotein-mediated multidrug resistance in human MDR1 gene transfected mouse L5178Y cells assessed as fluorescence activity ratio at 0.4 ug/ml by flow cytometry. It counts as cell-based. An outline of the steps: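 L5178 MDR1-transfected cells and parental cells grown in McCoy's 5A with 10% heat-inactivated horse serum, L-glutamine and antibiotics. Compound in DMSO added to cell aliquots for 10 min at room temperature. Rhodamine 123 then added (final 5.2 μM) for 20 min at 37 °C. Cells washed twice, resuspended in PBS pH 7.4, read by flow cytometry. FAR = (treated/untreated MDR) ÷ (treated/untreated parental).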

Data set [5] shares this target. Put plainly: Reversal of P-glycoprotein-mediated multidrug resistance in human MDR1 gene transfected human Colo 320 cells assessed as fluorescence activity ratio at 0.4 ug/ml by flow cytometry. It counts as cell-based. An outline of the steps: (§1)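 Colo320/MDR1 cells run as for the L5178 rhodamine 123 assay: compound preincubation 10 min at room temperature, then rhodamine 123 (final 5.2 μM) for 20 min at 37 °C. Monolayers detached with 0.25% trypsin for 2–3 min before flow cytometry. FAR taken as the treated/untreated fluorescence ratio in MDR cells over that in parental cells.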

For data set [6] the target is unchanged. Put plainly: Reversal of P-glycoprotein-mediated multidrug resistance in human MDR1 gene transfected human Colo 320 cells assessed as fluorescence activity ratio at 4 ug/ml by flow cytometry. It counts as cell-based. An outline of the steps:
as §1

Data set [7] in a line: Dissociation constant, pKa of the compound. The class given is physicochemical.
Data set [8] deals with L5178Y. Put plainly: Cytocidal activity against human MDR1 gene transfected mouse L5178Y cells after 48 hrs by MTT method. The class given is functional. The conditions noted are these: read-out: ID50 (the source's name). An outline of the steps:
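Cells incubated with a range of compound concentrations for 48 h at 37 °C. Viability read by MTT. ID50 derived from the curves. Values are means of duplicate experiments.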

In data set [9] the test system is L5178Y. Kind of data set: Toxicity in human MDR1 gene transfected mouse L5178Y cells at 40 ug/ml. It counts as cell-based.

Converted amounts (≈) assume the structure as drawn.

T1 sequence (P08183 whole entry): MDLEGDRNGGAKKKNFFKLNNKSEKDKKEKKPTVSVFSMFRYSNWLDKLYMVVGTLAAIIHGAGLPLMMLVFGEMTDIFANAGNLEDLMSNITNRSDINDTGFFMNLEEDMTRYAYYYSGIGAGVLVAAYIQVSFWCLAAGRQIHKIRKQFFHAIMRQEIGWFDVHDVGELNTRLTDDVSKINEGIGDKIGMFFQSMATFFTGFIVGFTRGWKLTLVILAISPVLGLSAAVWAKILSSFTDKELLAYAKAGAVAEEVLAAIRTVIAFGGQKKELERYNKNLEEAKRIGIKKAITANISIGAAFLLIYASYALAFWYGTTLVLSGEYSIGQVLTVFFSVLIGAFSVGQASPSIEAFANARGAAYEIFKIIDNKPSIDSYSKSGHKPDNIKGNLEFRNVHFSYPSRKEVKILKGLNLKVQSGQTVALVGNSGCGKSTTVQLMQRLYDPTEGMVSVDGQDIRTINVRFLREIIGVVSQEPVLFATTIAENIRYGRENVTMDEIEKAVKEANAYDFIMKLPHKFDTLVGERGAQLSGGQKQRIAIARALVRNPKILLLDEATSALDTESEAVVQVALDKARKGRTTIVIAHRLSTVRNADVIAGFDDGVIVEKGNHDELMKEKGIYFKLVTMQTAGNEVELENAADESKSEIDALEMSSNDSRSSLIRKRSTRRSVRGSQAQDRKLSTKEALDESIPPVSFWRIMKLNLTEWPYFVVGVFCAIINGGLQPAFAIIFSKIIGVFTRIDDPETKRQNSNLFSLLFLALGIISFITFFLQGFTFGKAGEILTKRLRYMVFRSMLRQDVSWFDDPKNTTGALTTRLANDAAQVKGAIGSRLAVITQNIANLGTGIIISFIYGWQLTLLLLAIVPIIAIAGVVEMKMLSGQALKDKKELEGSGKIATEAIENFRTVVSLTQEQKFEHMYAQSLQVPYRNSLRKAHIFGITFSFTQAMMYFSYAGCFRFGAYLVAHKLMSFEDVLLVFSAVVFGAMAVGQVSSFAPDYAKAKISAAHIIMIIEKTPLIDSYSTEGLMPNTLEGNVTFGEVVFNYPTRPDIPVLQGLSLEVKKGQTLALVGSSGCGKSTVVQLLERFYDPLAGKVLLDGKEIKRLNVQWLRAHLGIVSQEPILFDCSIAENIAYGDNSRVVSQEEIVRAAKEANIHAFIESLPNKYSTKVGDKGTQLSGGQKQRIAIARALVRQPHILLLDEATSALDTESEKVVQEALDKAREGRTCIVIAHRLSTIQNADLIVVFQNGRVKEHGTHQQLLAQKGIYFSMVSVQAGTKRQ

Regarding `O=C1/C(=C/c2ccccc2)CNC/C1=C\c1ccccc1`, the Ratio in [1] amounted to 1.58; in data set [2] it was 2. For the same compound, the LogP – broadly, the decadic logarithm of the partition coefficient of the neutral form, usually between octanol and water – in [3] is 3.38.

Take `CC[N+](C)(CC)CCOc1ccc(C(=O)N2C/C(=C\c3ccc([N+](=O)[O-])cc3)C(=O)/C(=C/c3ccc([N+](=O)[O-])cc3)C2)cc1.[I-]`: the Ratio in data set [1] came to 1.03; in data set [2], 1.22. In addition, in data set [3] (read-out: LogP), the LogP is 1.3.

For `CC[N+](C)(CC)CCOc1ccc(C(=O)N2C/C(=C\c3ccccc3)C(=O)/C(=C/c3ccccc3)C2)cc1.[I-]`, the figures for the Ratio in data set [1] and in data set [2] were 1.37 and 1.05, respectively. Further, the log partition coefficient (LogP) in [3] (read-out: LogP) was found to be 1.37.

For the compound `CC[N+](C)(CC)CCOc1ccc(C(=O)N2C/C(=C\c3ccc(Cl)cc3)C(=O)/C(=C/c3ccc(Cl)cc3)C2)cc1.[I-]`, the Ratio in data set [1] is 1.21; in data set [2] it was 1.85. In addition, the LogP in data set [3] (read-out: LogP) was 2.73.

Turning to `Cc1ccc(/C=C2\CNC/C(=C\c3ccc(C)cc3)C2=O)cc1`, the Ratio in data set [1] is 3.26; in data set [2], 4.03; in [4], 1; in [5], 1.24; in data set [6] it was 2.42. Further, in data set [3], the LogP stood at 4.25.

With `CC[N+](C)(CC)CCOc1ccc(C(=O)N2C/C(=C\c3ccc(C)cc3)C(=O)/C(=C/c3ccc(C)cc3)C2)cc1.[I-]`, the Ratio in data set [1] is recorded as 1.93; in data set [2] it was 114. Also, the LogP in data set [3] (read-out: LogP) was determined as 2.27.

Turning to `O=C1/C(=C/c2ccc(Cl)cc2)CNC/C1=C\c1ccc(Cl)cc1`, the Ratio stood at 1.25 in data set [1] and 0.91 in data set [2]. The LogP in data set [3] is 4.71.

As for `O=C1/C(=C/c2ccc([N+](=O)[O-])cc2)CNC/C1=C\c1ccc([N+](=O)[O-])cc1`, the log partition coefficient (LogP) in [3] was 3.27.

Turning to `Cc1ccc(/C=C2\CN(C(=O)c3ccc(OCCN4CCOCC4)cc3)C/C(=C\c3ccc(C)cc3)C2=O)cc1.Cl`, the pKa (usually the pH at which an ionisable group is half protonated) in [7] was determined as 8.5. Also, in data set [3] (read-out: LogP), the LogP amounted to 5.34.

On to `Cl.O=C1/C(=C/c2ccc(Cl)cc2)CN(C(=O)c2ccc(OCCN3CCCCC3)cc2)C/C1=C\c1ccc(Cl)cc1`, for which the values for the Ratio in data set [1] and in data set [2] were 157 and 133, respectively. The same compound had a pKa in [7] of 11.1. The compound further yielded a LogP in data set [3] of 6.86. Besides, in the data set on L5178Y [8], the IC50 worked out at 4.17 µg/mL.

Consider `CN(C)CCOc1ccc(C(=O)N2C/C(=C\c3ccc(Cl)cc3)C(=O)/C(=C/c3ccc(Cl)cc3)C2)cc1.Cl`, for which the pKa in data set [7] worked out at 10.7. The same compound yielded a LogP in data set [3] of 5.95.

As to `CCN(CC)CCOc1ccc(C(=O)N2C/C(=C\c3ccccc3)C(=O)/C(=C/c3ccccc3)C2)cc1.Cl`, the pKa in data set [7] is 10.8. In data set [3], this compound had a LogP of 5.35. Also, the IC50 with L5178Y [8] is 3.27 µg/mL.

Compound `Cl.O=C1/C(=C/c2ccc([N+](=O)[O-])cc2)CN(C(=O)c2ccc(OCCN3CCOCC3)cc2)C/C1=C\c1ccc([N+](=O)[O-])cc1` returned a pKa in data set [7] of 8.5. Also, the LogP in [3] (read-out: LogP) turned out to be 4.36.

`Cl.O=C1/C(=C/c2ccccc2)CN(C(=O)c2ccc(OCCN3CCOCC3)cc2)C/C1=C\c1ccccc1` came in with a pKa in [7] of 8.5. Besides, the lipophilicity (LogP) in [3] (read-out: LogP) was found to be 4.64.

`CCN(CC)CCOc1ccc(C(=O)N2C/C(=C\c3ccc(C)cc3)C(=O)/C(=C/c3ccc(C)cc3)C2)cc1.Cl`: the Ratio worked out at 106 in data set [1] and 66.6 in data set [2]. Further, in data set [7], the pKa is 10.8. Also, the LogP in data set [3] amounted to 6.25. Besides, the IC50 in the data set with L5178Y [8] stood at 1.56 µg/mL.

`Cc1ccc(/C=C2\CN(C(=O)c3ccc(OCCN4CCCCC4)cc3)C/C(=C\c3ccc(C)cc3)C2=O)cc1.Cl`: the Ratio in [1] is recorded as 179; in data set [2], 146; in data set [4] it was 7.35; in data set [5], 2.49; in data set [6], 10.8. In data set [7], this compound came in with a pKa of 11.1. Besides, in data set [3], the LogP is on record as 6.4. For the same compound, the IC50 in the data set with L5178Y [8] came out at 2.83 µg/mL.

Regarding `Cl.O=C1/C(=C/c2ccc(Cl)cc2)CN(C(=O)c2ccc(OCCN3CCOCC3)cc2)C/C1=C\c1ccc(Cl)cc1`, the Ratio in data set [1] is 76; in data set [2], 6.88. Also, in data set [7], the pKa amounted to 8.5. In addition, the LogP in data set [3] (read-out: LogP) is 5.8.

`CCN(CC)CCOc1ccc(C(=O)N2C/C(=C\c3ccc([N+](=O)[O-])cc3)C(=O)/C(=C/c3ccc([N+](=O)[O-])cc3)C2)cc1.Cl`: the Ratio is recorded as 77.5 in data set [1] and 14.1 in data set [2]. In data set [7], this compound registered a pKa of 10.8. Moreover, the LogP in data set [3] came to 5.27.

Take `CN(C)CCOc1ccc(C(=O)N2C/C(=C\c3ccc([N+](=O)[O-])cc3)C(=O)/C(=C/c3ccc([N+](=O)[O-])cc3)C2)cc1.Cl`: in [7], the pKa was determined as 10.7. The lipophilicity (LogP) in data set [3] (read-out: LogP) was 4.52.

As to `Cl.O=C1/C(=C/c2ccc([N+](=O)[O-])cc2)CN(C(=O)c2ccc(OCCN3CCCCC3)cc2)C/C1=C\c1ccc([N+](=O)[O-])cc1`, the results for the Ratio in [1] and in data set [2] were 145 and 51.5, respectively. The compound also had a pKa in data set [7] of 11.1. The same compound showed a log partition coefficient (LogP) in data set [3] of 5.42. The IC50 in the data set on L5178Y [8] is 2.15 µg/mL.

Compound `Cl.O=C1/C(=C/c2ccccc2)CN(C(=O)c2ccc(OCCN3CCCCC3)cc2)C/C1=C\c1ccccc1` yielded a pKa in [7] of 11.1. In addition, the LogP in data set [3] is recorded as 5.51. Besides, in the data set with L5178Y [8], the IC50 was determined as 3.28 µg/mL.

`CN(C)CCOc1ccc(C(=O)N2C/C(=C\c3ccccc3)C(=O)/C(=C/c3ccccc3)C2)cc1.Cl`: the Ratio in data set [1] is 45.5; in data set [2] it was 51.6. The compound also came in with a pKa in data set [7] of 10.7. In data set [3], the LogP came out at 4.6.

Take `CCN(CC)CCOc1ccc(C(=O)N2C/C(=C\c3ccc(Cl)cc3)C(=O)/C(=C/c3ccc(Cl)cc3)C2)cc1.Cl`: the values for the Ratio in data set [1] and in data set [2] were 118 and 99.7, respectively. The compound also displayed a pKa in data set [7] of 10.8. In data set [3], this compound showed a LogP of 6.71. Moreover, the IC50 with L5178Y [8] is 1.53 µg/mL.

Regarding `Cc1ccc(/C=C2\CN(C(=O)c3ccc(OCCN(C)C)cc3)C/C(=C\c3ccc(C)cc3)C2=O)cc1.Cl`, the Activity result with L5178Y [9] was “Toxic”. The compound also had a pKa in data set [7] of 10.7. The compound further showed a lipophilicity (LogP) in data set [3] of 5.5.

As for `COc1ccc(CCN(C)CCC[C@](C#N)(c2ccc(OC)c(OC)c2)C(C)C)cc1OC`, the IC50 in the data set on L5178Y [8] was 42 µg/mL (≈ 92.4 µM).
